Active and inactive are the calls of the source. The calls are words filed in the database; no cut-off is given here.
What was measured:
[1] = Cytotoxicity against RAOSMC after 3 days by cell counting analysis; conditions: Rattus norvegicus, 72 h
In short: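 Primary aortic SMCs from male Sprague–Dawley rats, passages 4–10, are seeded at 2 × 10⁵ per 35-mm dish in DMEM with 10% FCS. After 24 h they are arrested in 0.4% FCS for 72 h, then given 10% FCS plus compound (DMSO at most 1%) for 72 h at 37 °C. Cells are trypsinized and counted with a Coulter counter. IC50 is obtained by linear regression of log concentration versus logit.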

NCI-H460 [2] = assay: Cytotoxicity against human NCI-H460 cells after 3 days by cell counting analysis; assay type: functional, cell-based; conditions: NCI-H460, 72 h
In short: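 NCI-H460 cells in RPMI-1640 with 10% FCS are seeded at 8 × 10⁴ per 35-mm dish and exposed to compound (DMSO at most 1%) 24 h later. Cells are harvested after 72 h, trypsinized and counted with a Coulter counter. IC50 is derived by linear regression of log concentration versus logit.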

NCI-H460 [3] = assay: Cell cycle arrest in human NCI-H460 cells assessed as accumulation at G0/G1 phase at IC50 after 20 hrs using propidium Iodide staining by flow cytometry in presence of 10% fetal calf serum; assay type: functional
In short: (§1)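 NCI-H460 cells are seeded at 2 × 10⁵ per 35-mm dish in RPMI with 10% FCS. After 24 h they are serum-starved in 0.4% FCS for 2 days, then restimulated with 10% FCS with or without compound at 37 °C. Cells are trypsinized, fixed in 62% ethanol and stained 30 min in the dark (5 µg/mL propidium iodide, RNase, 1% NP-40).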

NCI-H460 [4] = assay: Cell cycle arrest in human NCI-H460 cells assessed as accumulation at S phase at IC50 after 20 hrs using propidium Iodide staining by flow cytometry in presence of 10% fetal calf serum; assay type: functional; in short: as §1
NCI-H460 [5] = assay: Cell cycle arrest in human NCI-H460 cells assessed as accumulation at G2/M phase at IC50 after 20 hrs using propidium Iodide staining by flow cytometry in presence of 10% fetal calf serum; assay type: functional; in short: as §1
NCI-H460 [6] = assay: Cell cycle arrest in human NCI-H460 cells assessed as accumulation at sub-G0/G1 phase at IC50 after 20 hrs using propidium Iodide staining by flow cytometry in presence of 10% fetal calf serum; assay type: functional, cell-based
[7] = molecular target: DNA topoisomerase 2-alpha (Homo sapiens) (UniProt P11388); assay: Inhibition of topoisomerase 2-mediated relaxation of supercoiled pRYG DNA at 0.1 uM after 10 mins using ethidium bromide staining by agarose gel electrophoresis
Sequence of DNA topoisomerase 2-alpha (Homo sapiens) (P11388 whole entry): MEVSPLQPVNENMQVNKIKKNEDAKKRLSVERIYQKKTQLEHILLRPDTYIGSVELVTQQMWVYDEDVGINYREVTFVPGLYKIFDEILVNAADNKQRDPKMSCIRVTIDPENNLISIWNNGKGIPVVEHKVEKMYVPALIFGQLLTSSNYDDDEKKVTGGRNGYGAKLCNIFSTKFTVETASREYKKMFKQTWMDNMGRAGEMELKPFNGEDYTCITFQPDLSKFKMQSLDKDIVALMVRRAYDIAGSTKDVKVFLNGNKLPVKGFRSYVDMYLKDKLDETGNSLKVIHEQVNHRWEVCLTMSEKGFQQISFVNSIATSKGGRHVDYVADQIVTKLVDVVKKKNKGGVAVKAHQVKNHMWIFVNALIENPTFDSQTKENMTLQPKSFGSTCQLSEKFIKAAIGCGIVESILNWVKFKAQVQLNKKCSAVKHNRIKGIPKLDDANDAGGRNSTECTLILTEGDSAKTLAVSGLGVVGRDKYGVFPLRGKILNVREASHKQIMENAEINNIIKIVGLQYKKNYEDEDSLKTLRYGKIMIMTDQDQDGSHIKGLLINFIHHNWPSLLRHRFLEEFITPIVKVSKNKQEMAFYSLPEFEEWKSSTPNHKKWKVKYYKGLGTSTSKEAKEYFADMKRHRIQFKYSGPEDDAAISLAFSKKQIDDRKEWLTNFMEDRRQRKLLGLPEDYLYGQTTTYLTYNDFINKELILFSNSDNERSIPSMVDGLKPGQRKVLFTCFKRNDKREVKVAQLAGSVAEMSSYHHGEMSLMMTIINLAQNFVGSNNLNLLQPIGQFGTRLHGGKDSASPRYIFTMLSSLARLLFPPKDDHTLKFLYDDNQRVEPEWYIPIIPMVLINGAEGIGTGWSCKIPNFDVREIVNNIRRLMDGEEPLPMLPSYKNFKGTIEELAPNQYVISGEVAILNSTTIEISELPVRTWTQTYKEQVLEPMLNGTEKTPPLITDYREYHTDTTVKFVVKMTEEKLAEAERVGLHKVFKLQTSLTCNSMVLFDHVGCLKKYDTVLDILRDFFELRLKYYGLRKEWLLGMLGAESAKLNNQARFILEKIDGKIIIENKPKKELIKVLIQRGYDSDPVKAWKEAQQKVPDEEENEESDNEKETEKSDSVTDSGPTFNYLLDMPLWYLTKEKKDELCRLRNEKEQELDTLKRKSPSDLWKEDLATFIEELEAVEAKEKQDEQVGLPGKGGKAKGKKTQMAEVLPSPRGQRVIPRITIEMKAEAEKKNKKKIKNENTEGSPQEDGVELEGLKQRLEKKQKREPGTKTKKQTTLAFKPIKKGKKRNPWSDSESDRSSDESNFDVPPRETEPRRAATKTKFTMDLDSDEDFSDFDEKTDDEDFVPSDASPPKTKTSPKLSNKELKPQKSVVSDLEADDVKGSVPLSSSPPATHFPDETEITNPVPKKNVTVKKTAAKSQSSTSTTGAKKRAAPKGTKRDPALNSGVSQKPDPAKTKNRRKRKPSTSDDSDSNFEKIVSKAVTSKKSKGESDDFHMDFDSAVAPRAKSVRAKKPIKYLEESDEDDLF

Nucleic Acid = assay: Binding affinity to supercoiled pRYG DNA at 0.1 uM after 10 mins by agarose gel electrophoresis; assay type: nucleic-acid assay
NCI-H460 [8] = assay: Antitumor activity against human NCI-H460 cells xenografted in athymic Swiss nude mouse assessed as tumor growth inhibition at 16.9 mg/kg, iv administered 2 days after tumor implantation for every 4th day for four times; assay type: functional, organism-based; set-up: dose 16.9 mg/kg
In short: (§2)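 NCI-H460 tumor fragments are implanted s.c. in both flanks of athymic nude mice on day 0. Dosing is i.v. on days 2, 6, 10 and 14 (q4dx4) in 10% DMSO in water, with vehicle-only controls. Tumor diameters are measured twice weekly by caliper. Tumor weight in treated mice is compared with controls by unpaired two-tailed Student's t-test.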

Mus musculus = assay: Toxicity in human […] cells xenografted in athymic Swiss nude mouse at 16.9 mg/kg, iv administered 2 days after tumor implantation for every 4th day for four times; assay type: organism-based; set-up: dose 16.9 mg/kg, route intravenous; conditions: in vivo, 48 h
NCI-H460 [9] = assay: Antitumor activity against human NCI-H460 cells xenografted in athymic Swiss nude mouse assessed as tumor growth inhibition at 10 mg/kg, iv administered 2 days after tumor implantation for every 4th day for four times; assay type: functional, organism-based; set-up: dose 10 mg/kg; in short: as §2
NCI-H460 [10] = assay: Selectivity ratio of IC50 for rat SMC to IC50 for human NCI-H460 cells

SMILES | IC50 [1] [nM] | IC50 (NCI-H460 [2]) [nM] | other results
Cn1ccc2c3ccoc3c3c(c21)C(=O)N(CCNCCCNCCN1C(=O)c2c(c4c(ccn4C)c4ccoc24)C1=O)C3=O | 90 | 3 | Activity (NCI-H460 [3]): 76.63%; Activity (NCI-H460 [4]): 10.56%; Activity (NCI-H460 [5]): 12.81%; Activity (NCI-H460 [6]): inactive; inhibition [7]: Active; Activity (Nucleic Acid): Active; TGI (NCI-H460 [8]): Active; Activity (Mus musculus): Non-toxic; TGI (NCI-H460 [9]): inactive
O=C1c2c(c3sccc3c3ccoc23)C(=O)N1CCNCCCNCCN1C(=O)c2c(c3sccc3c3ccoc23)C1=O | > 30000 | 70 | Ratio IC50 (NCI-H460 [10]): 500
O=C1C(c2cccs2)=C(c2cccs2)C(=O)N1CCNCCCNCCN1C(=O)C(c2cccs2)=C(c2cccs2)C1=O | 1300 | 4300 | –
O=C1C(c2ccccc2)=C(c2ccccc2)C(=O)N1CCNCCCNCCN1C(=O)C(c2ccccc2)=C(c2ccccc2)C1=O | 620 | 1200 | –
O=C1C(c2ccco2)=C(c2cccs2)C(=O)N1CCNCCCNCCN1C(=O)C(c2ccco2)=C(c2cccs2)C1=O | 3500 | 500 | –
Cn1cccc1C1=C(c2ccco2)C(=O)N(CCNCCCNCCN2C(=O)C(c3ccco3)=C(c3cccn3C)C2=O)C1=O | 730 | 650 | –
Cn1cccc1C1=C(c2c[nH]c3ccccc23)C(=O)N(CCNCCCNCCN2C(=O)C(c3c[nH]c4ccccc34)=C(c3cccn3C)C2=O)C1=O | 16500 | 3900 | –
O=C1c2cccc3cccc(c23)C(=O)N1CCNCCCNCCN1C(=O)c2cccc3cccc(c23)C1=O [ELINAFIDE] | 12 | 8 | Ratio IC50 (NCI-H460 [10]): 1.5; Activity (NCI-H460 [3]): 68.4%; Activity (NCI-H460 [4]): 13.44%; Activity (NCI-H460 [5]): 18.15%; Activity (NCI-H460 [6]): inactive; inhibition [7]: Active; Activity (Nucleic Acid): Active
O=C1C(c2cccs2)=C(c2c[nH]c3ccccc23)C(=O)N1CCNCCCNCCN1C(=O)C(c2cccs2)=C(c2c[nH]c3ccccc23)C1=O | 4700 | 4200 | –
Cn1cccc1C1=C(c2cccs2)C(=O)N(CCNCCCNCCN2C(=O)C(c3cccs3)=C(c3cccn3C)C2=O)C1=O | 1800 | 3400 | –
O=C1C(c2cccs2)=C(c2cccs2)C(=O)N1CCCN1CCN(CCCN2C(=O)C(c3cccs3)=C(c3cccs3)C2=O)CC1 | > 30000 | > 30000 | –
O=C1c2c(c3ccccc3c3ccccc23)C(=O)N1CCNCCCNCCN1C(=O)c2c(c3ccccc3c3ccccc23)C1=O | 230 | 400 | –
O=C1C(c2ccccc2)=C(c2c[nH]c3ccccc23)C(=O)N1CCNCCCNCCN1C(=O)C(c2ccccc2)=C(c2c[nH]c3ccccc23)C1=O | 1000 | 3900 | –

Source: ChEMBL document CHEMBL1817653, “Synthesis, structural, and biological evaluation of bis-heteroarylmaleimides and bis-heterofused imides” (Bioorg Med Chem, 2011)
